From ChEMBL document CHEMBL4145545, “Synthesis and structure-activity relationships of asymmetric dimeric β-carboline derivatives as potential antitumor agents” (Eur J Med Chem, 2018)
Calls of active or inactive are those of the source. The rule behind the calls is not given here.

Experiments:
[1] = Cytotoxicity against human BGC cells assessed as cell growth inhibition after 24 hrs by MTT assay; type: functional, cell-based
How it was run: (§1)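 Cell lines grown to log phase in RPMI-1640 with 10% FBS, penicillin and streptomycin. About 10^5 cells/mL were plated and pre-incubated 24 h at 37 °C in 5% CO2. Compounds were given in DMSO, final ≤2% (v/v). MTT read-out was OD at 490 nm. Triplicate wells per concentration, each assay run ≥3 times. IC50 is 50% OD reduction versus untreated cells, calculated by the Logit method. Cisplatin was the reference.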

HT-29 [2] = test: Cytotoxicity against human HT-29 cells assessed as cell growth inhibition after 24 hrs by MTT assay; type: functional, cell-based; settings: HT-29, 24 h; how it was run: as §1
[3] = tested on: Lewis lung carcinoma cell line; test: Antitumor activity against mouse LLC cells implanted in mouse assessed as tumor growth inhibition at 1.6 mg/kg, ip administered once per day for 7 consecutive days starting from 24 hrs post tumor inoculation and measured on day 21 post tumor inoculation relative to control; type: functional; settings: read-out: TGI
How it was run: (§2)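 Tumor cells were harvested from 7-day donor tumors, and 2×10^6 viable cells/mouse were injected s.c. in the armpit. Groups of 10 female mice received i.p. compound daily for 7 days, starting 24 h after inoculation. Controls were vehicle (negative) and CTX 30 mg/kg (positive). Body weight was recorded every 3 days. On day 21 tumors were excised and weighed, and inhibition was calculated as (C−T)/C×100 from mean tumor weights.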

Mus musculus [4] = test: Nephrotoxicity in Kunming mouse at 5 to 500 mg/kg, ip after 14 days by macroscopic method; type: toxicity, organism-based; settings: in vivo, 336 h
[5] = tested on: Lewis lung carcinoma cell line; test: Cytotoxicity against mouse LLC cells assessed as cell growth inhibition after 24 hrs by MTT assay; type: functional, cell-based; how it was run: as §1
Mus musculus [6] = test: Cardiotoxicity in Kunming mouse at 5 to 500 mg/kg, ip after 14 days by macroscopic method; type: toxicity, organism-based; settings: in vivo, 336 h
Mus musculus [7] = test: Neurotoxicity in Kunming mouse assessed as supination at 5 to 500 mg/kg, ip observed continuously for first 2 hrs, intermittently for next 24 hrs and occasionally thereafter for 14 days; type: toxicity, organism-based; settings: in vivo
How it was run: (§3)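 SPF KM mice, 6-8 weeks, 19-22 g, fasted overnight with water available. Single i.p. dose, 5.0 to 500 mg kg-1 in 0.5% CMC-Na, 10 mice per group (5 male, 5 female). Observed for behaviour, neurotoxic signs and deaths, then killed on day 14 and heart, liver and kidneys inspected macroscopically. LD50 derived graphically.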

A-375 = test: Cytotoxicity against human A375 cells assessed as cell growth inhibition after 24 hrs by MTT assay; type: functional, cell-based; settings: A-375, 24 h; how it was run: as §1
Sarcoma-180 [8] = test: Antitumor activity against mouse Sarcoma 180 cells implanted in mouse assessed as tumor growth inhibition at 1.6 mg/kg, ip administered once per day for 7 consecutive days starting from 24 hrs post tumor inoculation and measured on day 21 post tumor inoculation relative to control; type: functional; settings: Sarcoma-180, ip, read-out: TGI; how it was run: as §2
[9] = Acute toxicity in ip dosed Kunming mouse observed continuously for first 2 hrs, intermittently for next 24 hrs and occasionally thereafter for 14 days; type: organism-based; settings: in vivo; how it was run: as §3
769-P = test: Cytotoxicity against human 769-P cells assessed as cell growth inhibition after 24 hrs by MTT assay; type: functional, cell-based; how it was run: as §1
Mus musculus [10] = test: Neurotoxicity in Kunming mouse assessed as tremble at 5 to 500 mg/kg, ip observed continuously for first 2 hrs, intermittently for next 24 hrs and occasionally thereafter for 14 days; type: toxicity, organism-based; settings: in vivo; how it was run: as §3
Mus musculus [11] = test: Hepatotoxicity in Kunming mouse at 5 to 500 mg/kg, ip after 14 days by macroscopic method; type: toxicity, organism-based; settings: in vivo, 336 h
HepG2 [12] = test: Cytotoxicity against human HepG2 cells assessed as cell growth inhibition after 24 hrs by MTT assay; type: functional, cell-based; settings: HepG2, 24 h; how it was run: as §1
MCF7 [13] = test: Cytotoxicity against human MCF7 cells assessed as cell growth inhibition after 24 hrs by MTT assay; type: functional, cell-based; settings: MCF7, 24 h; how it was run: as §1
SK-OV-3 = test: Cytotoxicity against human SKOV3 cells assessed as cell growth inhibition after 24 hrs by MTT assay; type: functional, cell-based; settings: SK-OV-3, 24 h; how it was run: as §1
ECa-109 cell line = test: Cytotoxicity against human ECA109 cells assessed as cell growth inhibition after 24 hrs by MTT assay; type: functional, cell-based; settings: ECa-109, 24 h; how it was run: as §1
Mus musculus [14] = test: Neurotoxicity in Kunming mouse assessed as twitch at 5 to 500 mg/kg, ip observed continuously for first 2 hrs, intermittently for next 24 hrs and occasionally thereafter for 14 days; type: toxicity, organism-based; settings: in vivo; how it was run: as §3
Mus musculus [15] = test: Neurotoxicity in Kunming mouse assessed as jumping behavior at 5 to 500 mg/kg, ip observed continuously for first 2 hrs, intermittently for next 24 hrs and occasionally thereafter for 14 days; type: toxicity, organism-based; settings: in vivo; how it was run: as §3
Mus musculus [16] = test: Acute toxicity in ip dosed Kunming mouse assessed as death at higher dose up to 4 to 8 hrs; type: organism-based; settings: in vivo; how it was run: as §3
Chorioallantoic membrane = test: In vivo antiangiogenic activity in chicken embryo chorioallantoic membrane at 50 uM/disc after 48 hrs by microscopic method; type: functional, organism-based; settings: Gallus gallus
[17] = tested on: Lewis lung carcinoma cell line; test: Antitumor activity against mouse LLC cells implanted in mouse assessed as tumor growth inhibition at 8.3 mg/kg, ip administered once per day for 7 consecutive days starting from 24 hrs post tumor inoculation and measured on day 21 post tumor inoculation relative to control; type: functional; settings: read-out: TGI; how it was run: as §2
Sarcoma-180 [18] = test: Antitumor activity against mouse Sarcoma 180 cells implanted in mouse assessed as tumor growth inhibition at 8.3 mg/kg, ip administered once per day for 7 consecutive days starting from 24 hrs post tumor inoculation and measured on day 21 post tumor inoculation relative to control; type: functional; settings: Sarcoma-180, ip, read-out: TGI; how it was run: as §2
HT-29 [19] = test: Antimigratory activity against human HT-29 cells assessed as reduction in wound closure at 0.5 to 50 uM after 24 hrs by inverted microscopic method; type: functional, cell-based
How it was run: (§4)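 HT-29 or LLC cells (about 1×10^6/mL) were grown to 90% confluence and given a single straight pipette-tip scratch. After a PBS wash, fresh FBS-containing medium with various compound concentrations was added for 24 h. Migration distance was measured under an inverted microscope. Each assay was done three times, with CA4P as positive control.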

[20] = tested on: Lewis lung carcinoma cell line; test: Antimigratory activity against mouse LLC cells assessed as reduction in wound closure at 50 uM after 24 hrs by inverted microscopic method; type: functional, cell-based; how it was run: as §4
[21] = tested on: Lewis lung carcinoma cell line; test: Antitumor activity against mouse LLC cells implanted in mouse assessed as tumor growth inhibition at 7.5 mg/kg, ip administered once per day for 7 consecutive days starting from 24 hrs post tumor inoculation and measured on day 21 post tumor inoculation relative to control; type: functional; settings: read-out: TGI; how it was run: as §2
Sarcoma-180 [22] = test: Antitumor activity against mouse Sarcoma 180 cells implanted in mouse assessed as tumor growth inhibition at 7.5 mg/kg, ip administered once per day for 7 consecutive days starting from 24 hrs post tumor inoculation and measured on day 21 post tumor inoculation relative to control; type: functional; settings: Sarcoma-180, ip, read-out: TGI; how it was run: as §2
HepG2 [23] = test: Cytotoxicity against human HepG2 cells; type: functional, cell-based; how it was run: as §1
HT-29 [24] = test: Cytotoxicity against human HT-29 cells; type: functional, cell-based; how it was run: as §1
MCF7 [25] = test: Cytotoxicity against human MCF7 cells; type: functional, cell-based; how it was run: as §1

| Compound | IC50 [1] [µM] | IC50 (HT-29 [2]) [µM] | Activity (Mus musculus [4]) | IC50 [5] [µM] | Activity (Mus musculus [6]) | Activity (Mus musculus [7]) | IC50 (A-375) [µM] | LD50 at 14 days [9] [mg/kg] | IC50 (769-P) [µM] | Activity (Mus musculus [10]) | Activity (Mus musculus [11]) | IC50 (HepG2 [12]) [µM] | IC50 (MCF7 [13]) [µM] | IC50 (SK-OV-3) [µM] | IC50 (ECa-109 cell line) [µM] | Activity (Mus musculus [14]) | Activity (Mus musculus [15]) | Activity (Mus musculus [16]) | also measured |
| --- | --- | --- | --- | --- | --- | --- | --- | --- | --- | --- | --- | --- | --- | --- | --- | --- | --- | --- | --- |
| COc1ccc2c3ccnc(C)c3n(CCCCOc3ccc4c5ccnc(C)c5n(CCCc5ccccc5)c4c3)c2c1.Cl | 4.7 | 21.6 | Non-Toxic | 14.4 | Non-Toxic | Toxic | 15.3 | 8 | 8.5 | Toxic | Non-Toxic | 5.6 | 23.4 | 30 | 18.4 | Toxic | Toxic | Toxic | inhibition in vivo at 1.6 mg/kg [3]: 38.2%; inhibition in vivo at 1.6 mg/kg (Sarcoma-180 [8]): 49.9% |
| COc1ccc(-c2nccc3c4ccccc4n(CCCCOc4ccc5c6ccnc(C)c6n(CCCc6ccccc6)c5c4)c23)cc1.Cl | 12.1 | 13.3 | Non-Toxic | 3.4 | Non-Toxic | Non-Toxic | 13.6 | 41.5 | 4.9 | Non-Toxic | Non-Toxic | 14.1 | 8.5 | 4.2 | 4.5 | Non-Toxic | Non-Toxic | Toxic | Activity (Chorioallantoic membrane): Active; inhibition in vivo at 8.3 mg/kg [17]: 48.1%; inhibition in vivo at 8.3 mg/kg (Sarcoma-180 [18]): 54.6%; Activity (HT-29 [19]): Active; Activity [20]: Active |
| Cc1nccc2c3ccc(OCCCCn4c5ccccc5c5ccnc(-c6cccs6)c54)cc3n(CCCc3ccccc3)c12.Cl | 11.4 | 18.1 | Non-Toxic | 4.2 | Non-Toxic | Non-Toxic | 14.6 | 37.5 | 11.9 | Non-Toxic | Non-Toxic | 8.1 | 12 | 11.2 | 4.9 | Non-Toxic | Non-Toxic | Toxic | inhibition in vivo at 7.5 mg/kg [21]: 31.6%; inhibition in vivo at 7.5 mg/kg (Sarcoma-180 [22]): 47.3% |
| CCCCn1c2cnccc2c2ccc(OCCCCCCOc3ccc4c5ccnc(C)c5n(CCCC)c4c3)cc21 |  |  |  |  |  |  |  |  |  |  |  |  |  |  |  |  |  |  | IC50 (HepG2 [23]): 13 µM; IC50 (HT-29 [24]): 6.1 µM; IC50 (MCF7 [25]): > 100 µM |
